Activity calls are given as the source filed them.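 How the source made its calls: active means mean IC50 at or below 20 µM in a cell killing test; inactive means the rest.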
Test system: CHO-XBP1 cytotoxicity, ATPlite luminescence, 6 h
Assay: CHO-XBP1 cell viability loss – 6 h exposure, ATPlite luminescence, cytotoxicity control for UPR apoptotic arm activator project, SAR follow-up (AID 588570)
Procedure, shortened: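 Assay system – CHO-XBP1 cell line · Quantity – 1000 cells/well · Medium – F12 plus 10% FBS · Dosing – dose-response series, DMSO ≤1% · Timing – overnight cell attachment, 6 h compound exposure at 37 °C · Technique – ATP-based luminescence with ATPLite 1-Step reagent · Controls – tunicamycin 10 µg/mL vs DMSO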

Row | Structure (SMILES) | IC50
1 | O=C(Nc1ccc(S(=O)(=O)N2CCC3(CCCCC3)CC2)cc1)c1ccc([N+](=O)[O-])o1 | > 80 µM (inactive)
2 | O=C(Nc1nc2ccc(C(F)(F)F)cc2s1)c1ccccn1 | 4.62 µM
3 | O=C(Nc1ccc(S(=O)(=O)N2CCNCC2)cc1)c1ccc([N+](=O)[O-])o1 | > 80 µM (inactive)
4 | O=C(Nc1nc2cccc(F)c2s1)c1ccccn1 | 7.08 µM
5 | O=C(Nc1ccc(S(=O)(=O)C2CCOCC2)cc1)c1ccc([N+](=O)[O-])o1 | > 80 µM (inactive)
6 | O=C(Nc1nc2c(F)cccc2s1)c1ccccn1 | 4.11 µM
7 | O=C(Nc1ccc(S(=O)(=O)N2CCC(O)CC2)cc1)c1ccc([N+](=O)[O-])o1 | > 80 µM (inactive)
8 | CC1(C)CCN(S(=O)(=O)c2ccc(NC(=O)c3ccc([N+](=O)[O-])o3)cc2)CC1 | > 80 µM (inactive)
9 | O=C(Nc1nc2c(Cl)cc(Cl)cc2s1)c1ccccn1 | > 80 µM (inactive)
10 | O=C(Nc1ccc(S(=O)(=O)N2CCCC2)cc1)c1ccc([N+](=O)[O-])o1 | 74.6 µM (inactive)
11 | O=C(Nc1nc2c(F)ccc(F)c2s1)c1ccccn1 | 32.3 µM (inactive)
12 | O=C(Nc1ccc(S(=O)(=O)N2CCOCC2)cc1)c1ccc([N+](=O)[O-])o1 | > 80 µM (inactive)
13 | Cc1cc(C)c2nc(NC(=O)c3ccccn3)sc2c1 | 15.2 µM
14 | O=C(Nc1ccc(S(=O)(=O)C2CCCCC2)cc1)c1ccc([N+](=O)[O-])o1 | > 80 µM (inactive)
15 | O=C(Nc1nc2cc(F)cc(F)c2s1)c1ccccn1 | 9.35 µM
16 | O=C(Nc1nc2ccc(F)c(F)c2s1)c1ccccn1 | 14 µM
17 | CC(C)(C)C1CCN(S(=O)(=O)c2ccc(NC(=O)c3ccc([N+](=O)[O-])o3)cc2)CC1 | > 80 µM (inactive)
18 | O=C(Nc1nc2ccc(F)cc2s1)c1ccccn1 | 4.78 µM
19 | O=C(Nc1ccc(S(=O)(=O)N2CCC(F)CC2)cc1)c1ccc([N+](=O)[O-])o1 | > 80 µM (inactive)
20 | O=C(Nc1nc2cc(F)c(F)cc2s1)c1ccccn1 | 5.1 µM
21 | O=C(Nc1ccc(S(=O)(=O)N2CCCCC2)cc1)c1ccc([N+](=O)[O-])o1 | > 80 µM (inactive)
22 | O=C(Nc1ccc(S(=O)(=O)N2CCC(Cl)CC2)cc1)c1ccc([N+](=O)[O-])o1 | > 80 µM (inactive)
23 | O=C(Nc1ccc(S(=O)(=O)c2ccccc2)cc1)c1ccc([N+](=O)[O-])o1 | > 80 µM (inactive)
24 | O=C(Nc1nc2ccc(Cl)cc2s1)c1ccccn1 | 3.81 µM
25 | O=C(Nc1nc2c(F)cc(F)cc2s1)c1ccccn1 | 10.7 µM
26 | O=C(Nc1nc2c(F)c(F)ccc2s1)c1ccccn1 | 4.29 µM
27 | O=C(Nc1nc2cc(F)ccc2s1)c1ccccn1 | 2.62 µM
28 | CC1CN(S(=O)(=O)c2ccc(NC(=O)c3ccc([N+](=O)[O-])o3)cc2)CC(C)O1 (stereo not given) | > 80 µM (inactive)
29 | O=C(Nc1ccc(S(=O)(=O)N2CCOCC2)cc1)c1ccc([N+](=O)[O-])s1 | > 80 µM (inactive)
30 | CC1CCN(S(=O)(=O)c2ccc(NC(=O)c3ccc([N+](=O)[O-])o3)cc2)CC1 | > 80 µM (inactive)
